The record followed here is ChEMBL document CHEMBL3351651 (Bioorg Med Chem, 2014).

Data set [1] relates to Mus musculus. Put plainly: Hypolipidiemic activity in tyloxapol-induced ICR mouse hyperlipidemic model assessed as reduction in serum triglyceride level at 100 mg/kg, ip after 24 hrs. In kind it is functional. The settings on record: route intraperitoneal. Further details: scale not given: the % may be the effect or the level left.
Data set [2] deals with Mus musculus. Put plainly: Hypolipidiemic activity in tyloxapol-induced ICR mouse hyperlipidemic model assessed as reduction in serum cholesterol level at 50 mg/kg, ip after 24 hrs. It is filed as functional. The arrangement: scale not given: the % may be the effect or the level left. The settings on record: route intraperitoneal.
The nature of data set [3]: Metabolic stability in presence of pepsin (unknown origin) assessed as retention time by HPLC analysis. In kind it is ADME. The settings on record: human, isolated protein.
Data set [4] has as its system Mus musculus. Put plainly: Hypolipidiemic activity in tyloxapol-induced ICR mouse hyperlipidemic model assessed as reduction in serum cholesterol level at 25 mg/kg, ip after 24 hrs. It is filed as functional. The arrangement: scale not given: the % may be the effect or the level left. The settings on record: route intraperitoneal.
For data set [5], the system named is Mus musculus. Put plainly: Hypolipidiemic activity in tyloxapol-induced ICR mouse hyperlipidemic model assessed as reduction in serum triglyceride level at 50 mg/kg, ip after 24 hrs. It is filed as functional. The arrangement: scale not given: the % may be the effect or the level left. The settings on record: route intraperitoneal.
The test system of data set [6] is Mus musculus. The data set can be described thus: Hypolipidiemic activity in tyloxapol-induced ICR mouse hyperlipidemic model assessed as reduction in serum cholesterol level at 100 mg/kg, ip after 24 hrs. The settings on record: route intraperitoneal. The arrangement: scale not given: the % may be the effect or the level left. In kind it is functional.
In data set [7] the test system is Mus musculus. Put plainly: Hypolipidiemic activity in tyloxapol-induced ICR mouse hyperlipidemic model assessed as increase in serum HDL-cholesterol level at 25 mg/kg, ip after 24 hrs. It is filed as functional. The settings on record: route intraperitoneal.
Data set [8] concerns Mus musculus. Put plainly: Hypolipidiemic activity in tyloxapol-induced ICR mouse hyperlipidemic model assessed as increase in serum HDL-cholesterol level at 100 mg/kg, ip after 24 hrs. It is filed as functional. The settings on record: route intraperitoneal.
For data set [9], the system named is Mus musculus. The data set can be described thus: Hypolipidiemic activity in tyloxapol-induced ICR mouse hyperlipidemic model assessed as reduction in serum LDL-cholesterol level at 25 mg/kg, ip after 24 hrs. It is filed as functional. The arrangement: scale not given: the % may be the effect or the level left. The settings on record: route intraperitoneal.
The subject of data set [10] is Mus musculus. The data set can be described thus: Hypolipidiemic activity in tyloxapol-induced ICR mouse hyperlipidemic model assessed as increase in serum HDL-cholesterol level at 50 mg/kg, ip after 24 hrs. In kind it is functional. The settings on record: route intraperitoneal.
Data set [11] relates to Mus musculus. Put plainly: Hypolipidiemic activity in tyloxapol-induced ICR mouse hyperlipidemic model assessed as reduction in serum LDL-cholesterol level at 100 mg/kg, ip after 24 hrs. Further details: scale not given: the % may be the effect or the level left. The settings on record: route intraperitoneal. In kind it is functional.
Data set [12] is described as follows: Metabolic stability in presence of alpha-chymotrypsin (unknown origin) assessed as retention time by HPLC analysis. It is filed as ADME. The settings on record: human.
The test system of data set [13] is Mus musculus. The data set can be described thus: Hypolipidiemic activity in tyloxapol-induced ICR mouse hyperlipidemic model assessed as reduction in serum LDL-cholesterol level at 50 mg/kg, ip after 24 hrs. It is filed as functional. The arrangement: scale not given: the % may be the effect or the level left. The settings on record: route intraperitoneal.
Data set [14] deals with Mus musculus. The data set can be described thus: Hypolipidiemic activity in tyloxapol-induced ICR mouse hyperlipidemic model assessed as reduction in serum triglyceride level at 25 mg/kg, ip after 24 hrs. It is filed as functional. Further details: scale not given: the % may be the effect or the level left. The settings on record: route intraperitoneal.
For data set [15], the system named is Mus musculus. The data set can be described thus: Hypolipidiemic activity in tyloxapol-induced ICR mouse hyperlipidemic model assessed as reduction in serum LDL-cholesterol level at 17 mg/kg, ip after 24 hrs. The arrangement: scale not given: the % may be the effect or the level left. The settings on record: route intraperitoneal. In kind it is functional. Put shortly:
(§1)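 Male ICR mice (25–30 g) were kept at 24 °C with a 12 h light/dark cycle on standard pellet diet with free water. Hyperlipidemia was induced with tyloxapol (400 per table) and test agents were given ip. After 24 h, retro-orbital blood was centrifuged and serum TC, HDL-C and TG were measured. LDL-C was calculated by the Friedewald equation. Assays were run in duplicate; values are means of 6 mice.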

For data set [16], the system named is Mus musculus. Put plainly: Hypolipidiemic activity in tyloxapol-induced ICR mouse hyperlipidemic model assessed as reduction in serum cholesterol level at 17 mg/kg, ip after 24 hrs. The arrangement: scale not given: the % may be the effect or the level left. The settings on record: route intraperitoneal. It is filed as functional. Put shortly:
as §1

Data set [17] relates to Mus musculus. Put plainly: Hypolipidiemic activity in tyloxapol-induced ICR mouse hyperlipidemic model assessed as increase in serum HDL-cholesterol level at 17 mg/kg, ip after 24 hrs. It is filed as functional. The settings on record: route intraperitoneal. Put shortly:
as §1

For data set [18], the system named is Mus musculus. Put plainly: Hypolipidemic activity in tyloxapol-induced ICR mouse hyperlipidemic model assessed as reduction in serum triglyceride level at 17 mg/kg, ip after 24 hrs. It is filed as functional. The arrangement: scale not given: the % may be the effect or the level left. The settings on record: route intraperitoneal. Put shortly: as §1

For the compound `CCc1cc(OC)c(OC)cc1O`, the Activity is given as -81.65% in data set [1]; -73.41% in data set [2]; -67.13% in [4]; -86.97% in [5]; -75.85% in data set [6]; 33.9% in data set [7]. The Activity in data set [8] was 71.19%; in data set [9], -72.47%; in data set [10], 25.42%; in data set [11], -83.93%; in [13] it was -78.34%; in data set [14] it was -76.79%. For the same compound, the Retention_time in data set [3] was determined as 6.95 min. For the same compound, in data set [12], the Retention time was determined as 6.94 min.

With `CCc1cc(OC)c(OCC(=O)OC)cc1O`, the Activity in [1] is given as -75.87%; in [2] it was -69.22%; in data set [4] it was -79.08%; in data set [5] it was -59.63%; in [6], -78.2%; in data set [7], 40.68%. The Activity is -3.39% in [8]; -86.14% in data set [9]; 28.81% in data set [10]; -82.58% in data set [11]; -75.26% in [13]; -72.94% in data set [14]. Also, the Retention_time in data set [3] and in [12] was 7.78 min in each case.

Consider `CCCc1cc(OC)c(OCC(=O)OC)cc1O`, for which the Activity is listed as -71.38% in data set [1]; -80.21% in data set [2]; -79.77% in data set [4]; -81.93% in data set [5]; -74.02% in [6]; 91.53% in data set [7]. In addition, the Activity in data set [8] is reported as 50.85%; in data set [9], -89.32%; in data set [10], 57.63%; in data set [11], -81.23%; in data set [13] it was -87.97%; in data set [14], -84.13%.

Turning to `CCC(C)(C)C(=O)O[C@H]1C[C@@H](C)C=C2C=C[C@H](C)[C@H](CC[C@@H]3C[C@@H](O)CC(=O)O3)[C@H]21` [SIMVASTATIN], the Activity in data set [15] is given as -84.31%; in data set [16], -63.46%; in [17], 292.2%; in data set [18], -57%.

As for `CCCCc1cc(OC)c(OC)cc1O`, the Activity in data set [1] is given as -83.94%; in data set [2], -67.04%; in data set [4], -70.1%; in data set [5] it was -79.17%; in [6], -70.1%; in [7], 23.73%. Also, the Activity was 23.73% in data set [8]; -74.78% in data set [9]; 11.86% in [10]; -74.69% in data set [11]; -70.93% in [13]; -82.57% in [14]. The results for the Retention_time in [3] and in data set [12] were 12.45 min and 12.44 min, respectively.

As for `CCCC(=O)c1cc(OC)c(OC)cc1O`, the Activity is on record as -79.36% in [1]; -81.4% in data set [2]; -74.28% in [4]; -77.25% in data set [5]; -83.26% in data set [6]; 33.9% in [7]. For the same compound, the Activity in data set [8] is 8.47%; in [9] it was -80.65%; in [10] it was 30.51%; in [11], -88.74%; in [13], -87.97%; in data set [14] it was -69.54%. Also, the figures for the Retention_time in [3] and in [12] were 13.84 min and 13.83 min, respectively.

On to `CCCC(=O)c1cc(OC)c(OCC(=O)OC)cc1O`, for which the Activity in data set [1] was -73.58%; in data set [2], -49.26%; in data set [4] it was -78.38%; in [5], -27.8%; in data set [6] it was -73.23%; in [7], 30.51%. For the same compound, the Activity was 35.59% in [8]; -84.7% in data set [9]; 20.34% in [10]; -79.4% in data set [11]; -54.28% in data set [13]; -73.12% in data set [14]. The Retention_time stood at 13.16 min in data set [3] and 13.18 min in [12].

As for `CCC(=O)c1cc(OC)c(OC)cc1O`, the Activity in [1] is listed as -80.92%; in [2], -81.95%; in data set [4], -81.69%; in data set [5], -81.01%; in [6] it was -81.43%; in data set [7], 6.78%. The Activity in [8] is on record as 40.68%; in data set [9], -86.72%; in data set [10] it was 16.95%; in [11] it was -88.35%; in data set [13] it was -87.68%; in data set [14] it was -80.09%.

Consider `CCCc1cc(OC)c(OC)cc1O`, for which the Activity in data set [1] is listed as -77.98%; in data set [2], -66.7%; in data set [4] it was -71.84%; in data set [5] it was -73.85%; in [6], -69.22%; in data set [7], 49.15%. Also, the Activity was 15.25% in data set [8]; -78.15% in data set [9]; 25.42% in [10]; -73.63% in data set [11]; -71.61% in [13]; -82.75% in [14].

As to `COC(=O)COc1cc(O)c(C(C)=O)cc1OC`, the Activity in [1] is listed as -51.38%; in [2], -72.71%; in data set [4], -74.72%; in [5], -74.77%; in data set [6], -75.33%; in data set [7], 8.47%. Besides, the Activity in [8] is on record as 13.56%; in [9], -81.62%; in [10] it was 1.69%; in data set [11], -85.76%; in data set [13], -76.9%; in data set [14] it was -28.62%. For the same compound, the Retention_time in data set [3] came out at 8.67 min; in data set [12], 8.68 min.

Consider `CCCCc1cc(OC)c(OCC(=O)OC)cc1O`, for which the Activity in data set [1] is reported as -82.75%; in data set [2], -59.46%; in data set [4] it was -70.62%; in data set [5], -49.82%; in data set [6], -79.95%; in data set [7] it was 11.86%. Besides, the Activity in data set [8] is recorded as 89.83%; in data set [9], -77.77%; in data set [10], -3.39%; in [11], -89.51%; in data set [13], -62.75%; in data set [14], -20.46%. The Retention_time in [3] worked out at 13.81 min; in data set [12], 13.8 min.

Take `COc1cc(O)c(C(C)=O)cc1OC`: the Activity in data set [1] was -82.11%; in data set [2], -80.09%; in data set [4] it was -71.84%; in data set [5], -80.92%; in data set [6], -80.12%; in [7] it was -4.75%. Moreover, the Activity is reported as 55.93% in data set [8]; -76.23% in [9]; 44.07% in data set [10]; -87.68% in data set [11]; -87.01% in data set [13]; -59.63% in [14]. For the same compound, the Retention_time in data set [3] was 8.57 min; in [12], 8.58 min.

Regarding `CCC(=O)c1cc(OC)c(OCC(=O)OC)cc1O`, the Activity in data set [1] is recorded as -75.41%; in [2] it was -66.87%; in data set [4] it was -68.18%; in [5], -31.93%; in data set [6] it was -74.46%; in [7], -3.39%. The Activity is given as 45.76% in [8]; -72.18% in data set [9]; 66.1% in data set [10]; -81.33% in [11]; -76.03% in data set [13]; -59.82% in data set [14].
